High-throughput results deposited in PubChem BioAssay by The Scripps Research Institute Molecular Screening Center.
An excerpt weighted towards active compounds, which were near 2.6% of everything screened.
ABHD4 inh: ABHD4 inhibitors, primary screen, biochemical, fluorescence polarization, mouse | (Lyso)-N-acylphosphatidylethanolamine lipase (Mus musculus), Q8VD66 | purified mABHD4, FP-Rh probe fluorescence polarization | inhibition, % at 8.92 µM | actives 0.54% (n = 370,000);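 active means inhibition exceeding the mean over every tested compound plus 3 SD, cut at about 30% in these data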;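 further: 0% = plate median of compound wells and 100% = S159A mutant with DMSO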
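System: mouse ABHD4 enzyme, wild type / Medium: HEPES pH 7.0, NaCl, Pluronic buffer / Reagent: FP-Rh activity-based fluorescent probe / Control set: S159A mutant high control, sample median low control / Detection: fluorescence polarization with parallel and perpendicular emission, 525/598 nm / Schedule: 45 min + 60 min at 25 °C / Compound dosing: 8.92 µM, single dose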
TCR-CD3 inh: inhibitors of human TCR-CD3 interaction, primary screen, biochemical, fluorescence, TAMRA-labeled TCR probe. T-cell receptor (TCR). inhibition, % at 9.4 µM. actives 0.37% (n = 360,000). AID 651800, 2012; in the data active means inhibition above about 19%;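 further: recombinant mutant TCR 2C K166C tagged with TAMRA read by polarization; 0% = receptor in buffer alone and 100% = receptor with positive control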
PRMT1 inh: PRMT1 methyltransferase inhibitors, primary screen, biochemical, fluorescence polarization | recombinant PRMT1, activity-based probe fluorescence polarization | inhibition, % at 2.79 µM | Protein arginine N-methyltransferase 1 (Homo sapiens), Q99873 | actives 1.3% (n = 370,000);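 active means inhibition above about 21% made by adding two undisclosed values, limit read from the data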
HTRA1 inh: HTRA1 serine protease inhibitors, primary screen, biochemical, fluorescence polarization, HTS; Q92743; recombinant HTRA1, FP-rhodamine activity-based probe; inhibition, % at 5.96 µM; actives 0.5% (n = 340,000); in the data active means inhibition above about 36%;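 further: 0% = enzyme with DMSO and 100% = wells lacking enzyme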
SIAE inh: human SIAE inhibitors, primary screen, biochemical, fluorescence polarization, FP-Rh probe, 1536-well HTS. Sialate O-acetylesterase (Homo sapiens), Q9HAT2. SIAE FP-Rh probe binding. inhibition, % at 9.66 µM. actives 0.69% (n = 370,000);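 active means inhibition above a cutoff: mean of compounds within the control limits plus 3 SD of those, cut at about 17% in these data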;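 further: 0% = plate median of compound wells and 100% = probe without SIAE protein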
Target sequence (Q9HAT2 whole entry, looked up): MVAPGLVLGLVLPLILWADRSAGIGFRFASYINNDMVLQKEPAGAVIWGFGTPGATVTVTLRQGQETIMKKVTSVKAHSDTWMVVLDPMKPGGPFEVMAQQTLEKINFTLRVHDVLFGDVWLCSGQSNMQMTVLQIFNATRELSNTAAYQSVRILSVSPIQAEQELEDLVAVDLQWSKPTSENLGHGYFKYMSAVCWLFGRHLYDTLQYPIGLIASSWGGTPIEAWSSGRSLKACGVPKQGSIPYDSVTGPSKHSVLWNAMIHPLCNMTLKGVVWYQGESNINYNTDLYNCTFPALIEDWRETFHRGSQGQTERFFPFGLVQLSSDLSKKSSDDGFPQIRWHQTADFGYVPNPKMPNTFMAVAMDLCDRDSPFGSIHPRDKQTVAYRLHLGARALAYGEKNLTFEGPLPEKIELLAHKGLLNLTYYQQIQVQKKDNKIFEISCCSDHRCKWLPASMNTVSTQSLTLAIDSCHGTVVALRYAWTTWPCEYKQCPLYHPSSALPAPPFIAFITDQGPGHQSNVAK
The depositor's hits bear a star; . = no result shown.

SMILES	ABHD4 inh	TCR-CD3 inh	PRMT1 inh	HTRA1 inh	SIAE inh
CCOC(=O)N1CCN(C(=O)C2CCN(C(=O)c3ccccc3C)CC2)CC1	-22.3	11.5	91.0*	-49.0	-23.2
C=CCSC1=C(C#N)C(c2ccccc2OCC)CC(=O)N1 (stereo unspecified)	-6.7	-3.5	21.8*	-11.6	9.6
Nc1ncnc2c1ncn2[C@@H]1O[C@H](C(=O)N[C@@H](CCc2ccccc2)C(=O)N2CCN(C(=O)C(F)(F)F)CC2)[C@@H](O)[C@H]1O	2.7	10.0	-1.8	.	6.0
CC(C)CN(C(=O)COC(=O)CCCc1nc2ccccc2s1)c1c(N)n(Cc2ccccc2)c(=O)[nH]c1=O	5.0	-1.0	3.2	0.5	-4.6
CCOC(=O)N1CCN(S(=O)(=O)c2ccc(C(=O)Nc3nc4ccccc4s3)cc2)CC1	3.4	-1.2	-2.0	2.3	0.1
Nc1ncnc2c1ncn2[C@@H]1O[C@H](C(=O)NS(=O)(=O)c2ccccc2[N+](=O)[O-])[C@@H](O)[C@H]1O	-9.8	-5.5	5.6	.	2.0
COc1ccc(OC)c(NC(=O)CSc2ncnc3sc(C)cc23)c1	27.7	6.8	23.2*	23.2	7.5
COc1cccc(C2NC(CCSC)(C(=O)O)C3C(=O)N(C(C)C)C(=O)C23)c1O (stereo unspecified)	-2.0	-0.8	-2.4	-4.5	20.6*
Nc1ccc(N2CCOCC2)c2nonc12	13.4	-6.4	40.0*	19.2	-6.1
Cc1ccc(NS(=O)(=O)c2cccc(C(=O)N3CCN(C(=O)c4ccco4)CC3)c2)cc1	-0.5	3.6	0.3	-9.4	-3.8
COC(=O)[C@@H]1[C@H]2C[C@H]3c4[nH]c5ccccc5c4CCN3C[C@@H]2CC[C@@H]1O	-0.8	3.2	-4.8	2.1	7.6
O=C(N/N=C/C1CC=CCC1)c1ccc(O)cc1O (stereo unspecified)	8.3	5.6	0.3	10.4	12.8
CC(=O)c1c(C)oc2c1cc(NS(=O)(=O)c1ccc(C(=O)O)cc1)c1ccccc12	7.2	-4.8	0.4	-12.3	-8.2
CC(C)n1c(SCCCc2ccccc2)nc2c1c(=O)[nH]c(=O)n2C	-1.4	0.1	22.2*	-5.3	0.8
Cc1cccc(C)c1NC(=O)CSc1nnc(-c2ccco2)c(-c2ccco2)n1	.	.	.	50.1*	.
COC(=O)c1ccc(NC(=O)CSC2=NCCN2)cc1	2.2	1.8	62.5*	-2.2	2.4
O=C(NNC(=O)c1ccccc1O)c1ccco1	-1.4	5.9	-1.6	6.4	5.0
CCOc1cc(C(=O)N2CCN=C2SC)cc(OCC)c1OCC	6.3	5.9	24.3*	-2.7	-1.6
Cc1cc(F)ccc1S(=O)(=O)Nc1ccccc1C(=O)N1CCCC1	6.0	-3.4	3.0	1.3	5.0
COC(=O)C1CN(C2CC2)CCS(=O)(=O)N1Cc1cn(Cc2ccc(OC)cc2)nn1 (stereo unspecified)	6.9	.	-0.7	.	4.0
CCOC(=O)CC1C(=O)NCCN1Cc1cccc(C(F)(F)F)c1 (stereo unspecified)	7.3	-2.6	23.5*	0.8	0.3
S=c1nc(-c2sccc2OCc2ccc(Cl)cc2Cl)[nH][nH]1	2.5	-0.4	24.7*	3.3	16.6
CCCN(CCC)C(=O)c1ccc2c(c1)N(Cc1ccccc1)C(=O)CS2=O (stereo unspecified)	-0.5	2.3	23.9*	0.0	4.5
CCOC(=O)c1nn(-c2ccccc2Cl)c(=O)cc1OCC(=O)Nc1cccc(OC)c1	3.8	-2.1	-1.1	1.7	-18.2
COC(=O)c1cccc2c([N+](=O)[O-])c(NC(C)=O)cc(C(=O)OC)c12	7.3	7.5	-0.4	.	-4.4
SMILES	ABHD4 inh	TCR-CD3 inh	PRMT1 inh	HTRA1 inh	SIAE inh
CCOC(=O)c1sc2cc([N+](=O)[O-])cc(SCC(=O)OC)c2c1N	27.3	-4.0	23.0*	-3.0	-2.8
Cc1ccc2c(c1)c1nnc(SCC(=O)N3CCN(c4ccc(F)cc4)CC3)nc1n2CC(=O)O	5.8	-9.9	22.3*	1.1	1.1
Cc1ccc(NCc2ccccc2OCc2ccccc2F)cc1	0.4	-2.0	2.0	-9.0	-2.2
COc1ccccc1NC(=O)C1CCN(S(=O)(=O)c2cccc3nonc23)CC1	-3.0	4.6	-1.7	-2.6	6.4
Cc1ccc(NC(=O)Cc2nc(CN(C)CC(=O)Nc3ccc(C)cc3)cs2)cc1	12.5	3.7	-1.6	-20.7	-11.2
Cc1cc(C(F)F)nn1CC(=O)NC1C(=O)N2C(C(=O)O)=C(CSc3nnnn3C)CSC12 (stereo unspecified)	3.9	3.7	23.8*	-2.0	3.5
C/C(=N\Nc1nc(-c2ccccc2)cs1)c1cccs1	2.7	-0.8	10.8	19.2	13.5
CSc1nsc(SCC(=O)Nc2c(C)n(C)n(-c3ccccc3)c2=O)n1	0.6	2.9	21.5*	4.0	7.8
C=CC(C)(C)c1c(O)c(CC=C(C)C)c(O)c2c(=O)c3ccc(O)c(O)c3oc12	.	.	.	36.5*	.
O=C1C=C(O)c2cccc(O)c2C1=O	40.6*	5.4	24.8*	21.8	12.5
COc1ccc(NC(=O)CN(C)C(=O)c2ccc(-c3ccccc3Cl)o2)cc1	-1.1	-3.0	4.1	-20.9	-3.3
COc1ccc(C(=O)Nc2ccc(S(=O)(=O)Nc3cc(C)nc(C)n3)cc2)c(OC)c1	-4.8	-8.8	21.2*	-0.2	-9.1
Cn1cc(CN2CCC(n3nccc3NC(=O)C3CCCC3)CC2)cn1	3.4	3.6	-3.3	6.1	4.8
CCCCOc1ccc(-c2nc(=S)[nH][nH]2)cc1	2.7	6.9	22.2*	-5.0	-9.0
C(=Nc1ccc(Nc2ccccc2)cc1)c1ccc2ccccc2c1	.	.	.	72.6*	.
CC1(C)Cc2ccccc2/C(=C/C(=O)N2CCCCCC2)N1	5.2	6.3	22.5*	-1.4	-15.7
CC[C@@H](C)[C@@H]1CN([C@@H](C)CN2CCC[C@H]2CN2C(N)=NC[C@H]2CC(C)C)C(=N)N1CCc1ccc(Cl)c(Cl)c1	11.7	-1.0	-1.5	-0.4	9.0
O=[N+]([O-])c1ccccc1-c1ccc(CN2CCN(c3ccccc3)CC2)o1	-1.8	-3.6	23.2*	9.8	-2.6
Oc1c(CN2CCOCC2)cc(CN2CCOCC2)cc1CN1CCOCC1	-1.3	-5.7	2.0	0.0	1.0
COc1cccc(C(=O)NCC2CCCN(C(=O)c3ccc(C=O)cc3)C2)c1OC (stereo unspecified)	2.1	-1.1	-4.6	-3.2	1.3
OCCCn1c(-c2ccccc2)csc1=Nc1ccccc1	-0.4	1.6	3.3	-5.2	-0.6
Cc1ccc(S(=O)(=O)Nc2ccc(O)c3cccnc23)cc1	19.2	-15.3	21.5*	5.5	-6.7
COCCn1cnnc1SCC(=O)Nc1ccc(N2CCCCC2)cc1	-1.7	1.1	-1.8	7.7	7.8
O=C1NN(c2ccc(F)c(Cl)c2)C(=O)/C1=C\c1cccc(OC(=O)c2cccs2)c1	31.8*	5.0	24.3*	34.8	-0.7
